Screens from PubChem BioAssay.
eIF4E 4G PPI: eIF4E/eIF4G interaction inhibition in translation initiation | inhibition, % at 21.7 µM | P63073+Q04637 | TR-FRET eIF4E-eIF4GI(517-606) binding, 2 h | hit rate 0.37% among 220,000;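 active means inhibition above about 30%, limit read from the data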;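 further: 0% = full FRET control wells and 100% = background wells lacking eIF4GI fragment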
eIF4H inh: inhibitors of RNA binding by human eIF4H. eIF4H fluorescence polarization binding assay. inhibition, % at 35 µM. AID 2012. Q15056. hit rate 0.94% among 290,000;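 further: calls also rest on retests at 20 µM and on dose response follow-up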
MLLE-PAM2 inh: inhibitors of microRNA-mediated deadenylation, human PABP1 MLLE binding; P11940; GST-MLLE / FITC-PAM2 fluorescence polarization; inhibition, % at 20 µM; hit rate 0.36% among 360,000; AID 588489; in the data active means inhibition above about 35%, passing the limit was not always enough;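 further: plate controls were DMSO wells with GST-MLLE for no effect and wells lacking GST-MLLE protein for full effect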
UBC9 SUMO inh: inhibitors of human SUMOylation (UBC9) | hit rate 0.36% among 290,000 | P63279 | HTRF SUMOylation assay, SAE1/SAE2 + UBC9, in vitro | inhibition, % at 35 µM; in the data active means inhibition above about 50%, passing the limit was not always enough
Target sequence (P63279 whole entry, looked up): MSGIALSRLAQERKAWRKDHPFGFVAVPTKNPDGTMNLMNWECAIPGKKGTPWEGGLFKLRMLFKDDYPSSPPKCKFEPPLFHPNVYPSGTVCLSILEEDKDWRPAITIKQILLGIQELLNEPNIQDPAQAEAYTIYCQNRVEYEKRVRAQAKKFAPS
PABP FP inh: PABP-poly(A) binding inhibition. hit rate 1% among 290,000. calls only at 35 µM. AID 2014. PABP-poly(A) RNA binding, fluorescence polarization. P11940;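 further: calls also rest on retests at 20 µM and on dose response follow-up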
HCV core dimer: blocks dimerization of HCV core protein; TR-FRET GST/Flag-core106 dimerization, 1536-well; inhibition, % at 5 µM; hit rate 0.33% among 300,000; AID 1899;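 active means inhibition above the mean of all tested compounds plus 3 SD, set per screening campaign, cut at about 45% in these data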
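System: GST/Flag-tagged HCV core106 proteins. Incubation: compound-protein-antibody incubation 4 h at 22.5 °C. Technique: HTRF with 340 nm excitation, 617/671 nm emission. Medium: KF-containing HEPES buffer, pH 7.45, DTT, CHAPS, BSA. Read-out: inhibition (%) from 671 over 617 nm ratio. Also added: Eu(K)-anti-GST 90 ng/mL plus XL665-anti-Flag 1 µg/mL.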
Active calls of the source: *; i = inactive; ? = inconclusive; . = no result shown; + = active, no number; [ ] = remark or other dose. An excerpt weighted towards active compounds, which were near 1.8% of everything screened. Unless noted, how the calls were made is not given here.

SMILES	eIF4E 4G PPI	eIF4H inh	MLLE-PAM2 inh	UBC9 SUMO inh	PABP FP inh	HCV core dimer
Cc1cc2nc(-c3cccc(Cl)c3)c(Cc3ccccc3)n2c(C)c1Br	.	.	-3.7	.	.	.
C=CCCN(Cc1ccccc1)S(=O)(=O)c1cc(Br)ccc1Br	.	.	-10.0	.	.	.
Cc1ccc(S(=O)(=O)Cc2ccc(C(=O)N3CCc4ccccc4C3)o2)cc1	11.5	89.5*	7.3	19.3	+	24.1
C/C(=N\NC(=O)CSc1nnc(C)s1)c1ccc(Cl)cc1	2.6	-7.0	27.3	6.9	i	-5.0
N=c1ccccn1CC(O)COc1ccccc1 (stereo not drawn)	0.8	?	-2.8	30.6	?	-2.4
Cc1n[nH]c(=O)nc1NCc1ccccc1	0.8	-0.7	1.6	-11.8	i	0.6
Clc1ccc(N=c2ssnc2Cl)nc1	9.0	16.8	-27.6	3.1	i	-15.1
O=C1CCn2c1c(O)c1ccccc1c2=O	.	.	44.6*	.	.	.
Cc1cccc(C)c1NC(=S)N(CCCN1CCCCC1)Cc1ccco1	-4.3	3.6	15.9	13.6	i	-1.3
N=c1c2ccccc2nnn1-c1ccc(C(F)(F)F)cc1	5.1	-0.3	-3.6	8.2	i	19.3
COCCNC(=O)C1CCCN(Cc2cccc(C#N)c2)CC1 (stereo not drawn)	.	.	-7.2	.	.	.
N#C/C(=N\Nc1ccc(S(=O)(=O)N2CCCCC2)cc1)C(N)=S	15.2	-4.7	10.8	-9.1	i	-5.8
CCOC(=O)Cc1cc(=O)c2c(=O)n(-c3ccccc3)[nH]c2[nH]1	4.8	6.0*	-7.7	9.5	+	-7.7
C/C(CC(=O)Nc1ccc([N+](=O)[O-])cc1)=N\NC(=O)c1ccccc1O	.	82.3*	-14.0	2.6	i	6.1
Cn1cc(C(=O)N/N=C/C(Br)=C/c2ccccc2)ccc1=O	-3.9	-1.6	-18.3	21.5	i	-9.0
N#Cc1c(-c2ccco2)cc(-c2ccccc2)[nH]c1=O	10.2	?	-104.2	36.5	+	4.3
O=C(NC1CCCC1)c1ccc2nc(-c3ccco3)c(-c3ccco3)nc2c1	15.3	101.5*	33.8	51.4*	+	24.2
O=C(Nc1nnc(SCC(=O)N2CCCCC2)s1)c1c(F)cccc1F	.	-7.2	0.1	-9.5	i	-0.2
Cc1c(NC(=S)Nc2cccc(Cl)c2)c(=O)n(-c2ccccc2)n1C	-2.0	+	16.3	3.2	i	-1.6
COc1ccc(N(CC(=O)N/N=C/c2ccc(-c3ccc([N+](=O)[O-])cc3)o2)S(=O)(=O)c2ccc(C)cc2)cc1	-0.8	45.9	-38.5	38.6	i	52.4*
COc1cc(C(=S)N2CCC(C(N)=O)CC2)ccc1O	1.1	-6.3	18.8	0.8	i	-5.8
O=C1C(Nc2ccccc2)=C/C(=N/S(=O)(=O)c2cccs2)c2ccccc21	-3.0	-4.2	25.2	49.1	i	8.8
CC1(OC(=O)c2ccc(Cl)nc2)C(=O)C=C2C=C3CCCN3C=C2C1=O (stereo not drawn)	9.3	100.6*	-2.9	45.3	+	12.9
Cc1cccc(CN2C(=O)N/C(=C/c3ccc(C)s3)C2=O)c1	-1.6	68.8*	-73.8	17.1	+	-5.2
COc1cccc(-n2c(SCc3cc(=O)oc4cc(O)c(O)cc34)nc3ccccc3c2=O)c1	2.2	105.8	-5.8	78.9*	i	8.1
SMILES	eIF4E 4G PPI	eIF4H inh	MLLE-PAM2 inh	UBC9 SUMO inh	PABP FP inh	HCV core dimer
COc1ccc2cc3c(N)nn(C(=O)Cc4ccccc4OC)c3nc2c1	6.1	-4.7	-3.9	10.7	i	4.4
O=C1C=C(Nc2ccc(O)cc2)CC(c2ccco2)C1 (stereo not drawn)	1.9	0.1	4.5	8.9	i	-0.6
N#CCCN(C(=O)COC(=O)CCc1nc2ccccc2c(=O)[nH]1)c1ccccc1F	.	.	0.5	.	.	.
COc1ccc(C(=O)N/C(=C\c2cn(C)c3ccccc23)C(=O)N2CCOCC2)cc1	.	-1.0	-23.5	4.0	i	-19.4
CC(C)(C)c1ccc(C(=O)NCCC(=O)NCc2ccc(F)cc2)cc1	.	.	-7.3	.	.	.
Nc1nc2ccc(S(=O)(=O)N3CCCCC3)cc2s1	-1.6	-4.6	42.1*	11.3	i	-5.7
C[C@@H]1CCCCO[C@H](CN(C)C(=O)Nc2ccccc2)[C@@H](C)CN([C@H](C)CO)C(=O)c2cc(NS(=O)(=O)c3cn(C)cn3)ccc2O1	.	.	4.9	.	.	.
CC1(C)c2ccccc2N2CC(=O)NC21/C=C/c1ccco1 (stereo not drawn)	7.3	24.5	-25.2	12.1	i	6.1
